Reference: ChEMBL document CHEMBL4808187, “Antiarrhythmic Hit to Lead Refinement in a Dish Using Patient-Derived iPSC Cardiomyocytes” (J Med Chem, 2021)
Calls of active or inactive are those of the source. No cut-off for these calls is given here.

Tests used:
iPSC-CM [1] = experiment: (§1) Antiarrhythmic activity in patient-derived hiPSC-CMs carrying LQT3 mutation assessed as shortening dose of action potential; format: functional; details: Homo sapiens
[2] = Antiarrhythmic activity in patient-derived hiPSC-CMs carrying LQT3 mutation assessed as shortening of action potential duration; format: functional, Homo sapiens; details: ipsc-cm
[3] = Antiarrhythmic activity in hiPSC-CMs assessed as fold prolongation of action potential relative to control; details: human, ipsc-cm
[4] = Antiarrhythmic activity in hiPSC-CMs assessed as dose for induction of early after depolarizations; details: human, ipsc-cm
[5] = Antiarrhythmic activity in hiPSC-CMs assessed as cessation dose of cell beating; details: human, ipsc-cm
iPSC-CM [6] = experiment: (§2) Antiarrhythmic activity in patient-derived hiPSC-CMs carrying LQT3 mutation assessed as fold shortening of action potential duration relative to control; format: functional; details: Homo sapiens
[7] = (§3) Antiarrhythmic activity in patient-derived hiPSC-CMs carrying LQT3 mutation assessed as cessation dose for cell beating; format: functional, Homo sapiens, iPSC-CM
[8] = Metabolic stability in human liver microsomes assessed as half life at 50 uM measured upto 60 mins by HPLC method; format: ADME, Microsome
How it was run: (§4)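 Human liver microsomes (0.4–0.5 mg protein) or S-9 (1 mg) with 50 μM compound in 50 mM potassium phosphate pH 7.4 plus NADPH-generating system, 37 °C shaking for 0, 7, 15, 30, 60 min; stopped with cold acetonitrile; HPLC C18, isocratic water/acetonitrile with 0.05% TFA, UV 275.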

[9] = Metabolic stability in human liver S9 fraction assessed as compound remaining at 50 uM after 1 hr by HPLC method; format: ADME, subcellular; details: read-out: Stabilty; how it was run: as §4
[10] = as §1; format: functional, Homo sapiens, iPSC-CM
[11] = Potency index, ratio of mexiletine EC50 to test compound EC50 for antiarrhythmic activity in hiPSC-CMs expressing LQT3 mutation assessed as shortening of action potential duration; format: functional, Homo sapiens, iPSC-CM
[12] = Antiarrhythmic activity in hiPSC-CMs assessed as prolongation of action potential; design: species or system Homo sapiens, iPSC-CM; details: ipsc-cm
[13] = as §2; format: functional, Homo sapiens, iPSC-CM
Homo sapiens = species on record: Homo sapiens; experiment: Selectivity index, ratio of IC50 for potassium channel (unknown origin) expressed in CHO cells assessed as reduction in potassium current to IC50 for sodium channel (unknown origin) expressed in HEK cells assessed as reduction in late inward sodium current
[14] = Inhibition of sodium channel (unknown origin) expressed in HEK cells assessed as reduction in peak sodium current by automated patch clamp method; format: cell-based; details: Homo sapiens, HEK293
[15] = Inhibition of potassium channel (unknown origin) expressed in CHO cells assessed as reduction in potassium current by automated patch clamp method; format: cell-based
[16] = Inhibition of sodium channel (unknown origin) expressed in HEK cells assessed as reduction in late inward sodium current by automated patch clamp method; format: cell-based; details: Homo sapiens, HEK293
[17] = Chemical stability in pH 3 phosphate buffer assessed as half life at 100 uM by RP-HPLC analysis; format: physicochemical
[18] = Chemical stability in pH 7.4 phosphate buffer assessed as half life at 100 uM by RP-HPLC analysis; format: physicochemical
Cytochrome P450 3A5 = Cytochrome P450 3A5 (Homo sapiens, UniProt P20815); experiment: Drug metabolism assessed as human CYP3A5-mediated metabolism per ug protein; format: ADME; details: recombinant enzyme
Chain of Cytochrome P450 3A5 (P20815 whole entry): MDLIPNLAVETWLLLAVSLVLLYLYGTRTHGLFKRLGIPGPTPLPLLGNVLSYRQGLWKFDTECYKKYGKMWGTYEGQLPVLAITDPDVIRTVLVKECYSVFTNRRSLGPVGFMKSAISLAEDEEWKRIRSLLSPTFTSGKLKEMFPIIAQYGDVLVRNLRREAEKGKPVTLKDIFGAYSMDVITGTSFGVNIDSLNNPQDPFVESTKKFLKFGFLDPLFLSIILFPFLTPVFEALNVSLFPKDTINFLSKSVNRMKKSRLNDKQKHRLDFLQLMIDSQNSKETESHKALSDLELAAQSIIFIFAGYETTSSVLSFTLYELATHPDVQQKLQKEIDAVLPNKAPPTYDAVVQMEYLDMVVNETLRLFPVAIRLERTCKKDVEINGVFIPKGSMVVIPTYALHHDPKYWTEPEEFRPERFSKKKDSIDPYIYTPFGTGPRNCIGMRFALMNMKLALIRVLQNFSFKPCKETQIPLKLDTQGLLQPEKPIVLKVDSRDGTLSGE

Cytochrome P450 3A4 = Cytochrome P450 3A4 (Homo sapiens, UniProt P08684); experiment: Drug metabolism assessed as human CYP3A4-mediated metabolism per ug protein; format: ADME; details: recombinant enzyme
Chain of Cytochrome P450 3A4 (P08684 whole entry): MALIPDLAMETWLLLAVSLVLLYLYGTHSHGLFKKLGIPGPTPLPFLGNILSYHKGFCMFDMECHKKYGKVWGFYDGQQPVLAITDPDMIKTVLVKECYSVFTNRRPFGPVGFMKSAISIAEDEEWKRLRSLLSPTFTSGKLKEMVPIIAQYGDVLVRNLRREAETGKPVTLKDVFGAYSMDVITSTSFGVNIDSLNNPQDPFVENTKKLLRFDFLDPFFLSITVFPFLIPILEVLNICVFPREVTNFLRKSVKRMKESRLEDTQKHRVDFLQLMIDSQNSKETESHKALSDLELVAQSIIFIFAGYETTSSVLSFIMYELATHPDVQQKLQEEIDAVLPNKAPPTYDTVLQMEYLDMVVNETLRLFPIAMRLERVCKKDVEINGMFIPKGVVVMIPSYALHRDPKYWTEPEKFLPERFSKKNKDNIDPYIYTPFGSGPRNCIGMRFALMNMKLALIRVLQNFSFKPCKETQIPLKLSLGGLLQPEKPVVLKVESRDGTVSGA

Cytochrome P450 2D6 = Cytochrome P450 2D6 (Homo sapiens, UniProt P10635); experiment: Drug metabolism assessed as human CYP2D6-mediated metabolism per ug protein; format: ADME; details: recombinant enzyme
Chain of Cytochrome P450 2D6 (P10635 whole entry): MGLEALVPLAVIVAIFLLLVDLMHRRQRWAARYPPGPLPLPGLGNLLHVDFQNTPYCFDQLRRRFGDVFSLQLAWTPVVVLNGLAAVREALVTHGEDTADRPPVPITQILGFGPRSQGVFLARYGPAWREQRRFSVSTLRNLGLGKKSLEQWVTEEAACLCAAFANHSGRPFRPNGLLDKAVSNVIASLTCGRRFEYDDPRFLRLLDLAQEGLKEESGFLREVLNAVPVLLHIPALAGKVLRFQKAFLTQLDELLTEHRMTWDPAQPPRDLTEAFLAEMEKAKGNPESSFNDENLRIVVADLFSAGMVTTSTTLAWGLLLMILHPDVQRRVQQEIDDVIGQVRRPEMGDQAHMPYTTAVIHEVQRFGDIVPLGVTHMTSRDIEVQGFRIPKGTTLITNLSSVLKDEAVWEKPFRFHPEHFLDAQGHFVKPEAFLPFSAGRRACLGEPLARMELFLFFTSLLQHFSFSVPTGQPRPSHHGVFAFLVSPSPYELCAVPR

[19] = Metabolic stability in human liver microsomes assessed as compound remaining at 50 uM after 1 hr by HPLC method; format: ADME, Microsome; details: read-out: Stabilty; how it was run: as §4
iPSC-CM [20] = experiment: as §3; format: functional; details: Homo sapiens

Structure (SMILES) | Activity (iPSC-CM [1]) | EC50 [2] | Activity [4] | Activity [5] | Activity [7] [µM] | Activity [10] [µM] | EC50 ([2]; read-out: EC50) [µM] | EC50 [12] | fold change (FC) [13] | IC50 [14] [µM] | IC50 [15] [µM] | other results
CCNC(COc1cccc(C)c1C)c1ccccc1.Cl (centres undefined) | inactive | Not Active | Not Active | 133 µM | 22 |  |  |  |  |  |  | Activity [3]: Not Active; fold change (FC) (iPSC-CM [6]): inactive
Cc1ccccc1OC[C@@H](N)c1ccccc1.Cl |  |  |  |  |  |  |  |  |  |  |  | half-life at 50 µM [8]: 0.0944 days; remaining at 1 h, 50 µM [9]: > 95%
Cc1cccc(C)c1OCC(N)c1ccc(C(F)(F)F)cc1.Cl (centres undefined) |  |  | Not Active | 66 µM | 66 | 22 | 1.4 | Not Active | 1.48 |  |  | Ratio EC50 [11]: 7
Cc1ccc(C(N)COc2c(C)cccc2C)cc1.Cl (centres undefined) |  | Not Active | Not Active | 66 µM | 66 | 22 |  | Not Active | 1.588 |  |  | Ratio EC50 [11]: 7
CCCNC(COc1cccc(C)c1C)c1ccccc1.Cl (centres undefined) | inactive | Not Active | Not Active | Not Active | 133 |  |  |  |  |  |  | Activity [3]: Not Active; fold change (FC) (iPSC-CM [6]): inactive
Cc1cc(C)cc(OCC(N)C2CC2)c1.Cl (centres undefined) |  |  | 66 µM | 200 µM | 200 | 22 | 2.06 |  | 1.15 | 76.8 | 45.8 | Ratio IC50 (Homo sapiens): 4.6; fold change (FC) [3]: 2.12; IC50 [16]: 10 µM
Cc1ccccc1OCC(N)c1ccccc1.Cl (racemic) |  |  |  |  |  |  |  |  |  |  |  | half-life at 100 µM [17]: > 15 days; half-life at 100 µM [18]: > 30 days
Cc1cc(C)cc(OCC(N)c2ccccc2)c1.Cl (racemic) |  |  | Not Active | 66 µM | 66 | 7.4 | < 0.8 | Not Active | 1.279 | 20.1 | 6.2 | Ratio IC50 (Homo sapiens): 31; IC50 [16]: 0.2 µM; Drug metabolism (Cytochrome P450 3A5): Metabolite_Notdetected; Drug metabolism (Cytochrome P450 3A4): Metabolite_Notdetected; half-life at 100 µM [18]: > 30 days; Drug metabolism (Cytochrome P450 2D6): 6.9 pmol/min
Cc1cccc(C)c1OC[C@@H](C)N [(R)-MEXILETINE] |  |  | 200 µM | Not Active |  | 7.4 | 0.96 |  |  | 129 | 84 | remaining at 1 h, 50 µM [19]: > 95%; remaining at 1 h, 50 µM [9]: > 95%; Activity (iPSC-CM [20]): inactive
COCCNC(COc1cc(C)cc(C)c1)c1ccccc1.Cl (centres undefined) | inactive | Not Active | Not Active | 200 µM | 200 |  |  |  |  | 38 | 5.1 | Ratio IC50 (Homo sapiens): 6.8; Activity [3]: Not Active; IC50 [16]: 0.753 µM; fold change (FC) (iPSC-CM [6]): inactive
Cc1cccc(C)c1OCC(C)NC(=O)c1ccccc1.Cl (centres undefined) |  |  | Not Active | 66 µM | 133 | 66 | 133 | Not Active | 1.45 |  |  | Ratio EC50 [11]: 9
Cc1cccc(C)c1OCC(C)Nc1ccccc1.Cl (centres undefined) | inactive | Not Active | Not Active | Not Active |  |  |  | Not Active |  |  |  | Activity (iPSC-CM [20]): inactive
